Reference: PMC4378865 (Journal of biomolecular screening, 2014)

Key:
T. brucei MetRS [1] = biological target: T1, T. brucei MetRS (Trypanosoma brucei brucei, UniProt Q38C91); experiment: Luminescence; format: biochemical
T1 sequence (Q38C91 1-773): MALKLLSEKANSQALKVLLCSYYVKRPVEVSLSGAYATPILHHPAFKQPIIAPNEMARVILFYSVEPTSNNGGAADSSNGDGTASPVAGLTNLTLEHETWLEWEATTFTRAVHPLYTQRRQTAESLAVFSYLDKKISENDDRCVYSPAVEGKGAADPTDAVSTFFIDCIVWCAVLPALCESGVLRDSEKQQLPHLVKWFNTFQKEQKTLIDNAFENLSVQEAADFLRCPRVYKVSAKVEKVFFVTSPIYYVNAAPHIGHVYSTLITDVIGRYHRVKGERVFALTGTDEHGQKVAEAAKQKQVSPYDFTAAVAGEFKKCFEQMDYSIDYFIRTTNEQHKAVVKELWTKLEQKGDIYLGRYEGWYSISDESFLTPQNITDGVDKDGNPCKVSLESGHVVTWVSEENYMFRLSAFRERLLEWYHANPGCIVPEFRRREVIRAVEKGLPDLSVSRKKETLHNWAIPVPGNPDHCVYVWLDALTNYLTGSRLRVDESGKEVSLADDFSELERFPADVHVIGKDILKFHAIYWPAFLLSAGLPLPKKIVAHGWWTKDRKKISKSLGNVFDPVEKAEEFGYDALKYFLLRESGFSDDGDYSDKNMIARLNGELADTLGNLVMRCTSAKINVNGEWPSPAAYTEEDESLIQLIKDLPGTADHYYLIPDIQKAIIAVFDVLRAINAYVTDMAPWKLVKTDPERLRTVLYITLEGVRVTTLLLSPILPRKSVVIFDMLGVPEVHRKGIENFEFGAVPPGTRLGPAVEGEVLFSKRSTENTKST

[2] = biological target: T2, human mitochondrial MetRS (Homo sapiens, UniProt Q96GW9); experiment: Aminoacylation assay, selectivity counterscreen; format: biochemical
T2 sequence (Q96GW9 30-593): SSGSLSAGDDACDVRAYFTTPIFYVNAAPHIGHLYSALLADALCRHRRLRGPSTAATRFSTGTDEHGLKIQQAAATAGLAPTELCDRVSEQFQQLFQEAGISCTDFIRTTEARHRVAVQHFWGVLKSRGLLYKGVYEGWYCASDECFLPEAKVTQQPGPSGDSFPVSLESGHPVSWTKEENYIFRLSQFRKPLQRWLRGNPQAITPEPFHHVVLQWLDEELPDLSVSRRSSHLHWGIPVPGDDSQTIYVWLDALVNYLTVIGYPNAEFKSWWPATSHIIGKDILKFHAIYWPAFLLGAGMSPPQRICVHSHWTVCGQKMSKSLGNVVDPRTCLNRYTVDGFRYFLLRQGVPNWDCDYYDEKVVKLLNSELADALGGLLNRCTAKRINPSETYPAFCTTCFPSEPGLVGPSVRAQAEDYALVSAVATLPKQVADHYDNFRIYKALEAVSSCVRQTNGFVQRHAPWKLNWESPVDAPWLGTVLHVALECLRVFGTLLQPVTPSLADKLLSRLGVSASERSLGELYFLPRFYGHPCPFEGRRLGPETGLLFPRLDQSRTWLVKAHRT

[3] = cited from earlier work
T. brucei MetRS [4] = biological target: T1, T. brucei MetRS; details: formerly shown; cited from earlier work
T. brucei MetRS [5] = biological target: T1, T. brucei MetRS; experiment: Orthogonal fluorescence polarization AMP production assay; format: biochemical
Outline: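 Concentration-response was run in triplicate as a 10-point serial dilution from 120 µM. AMP was detected by FP with a Transcreener AMP²/GMP² reagent (Cy5, excitation 620 nm, emission 688 nm), with FP = (S − P)/(P + S). Percent inhibition was normalized per plate between DMSO-only wells and wells with 1.5 µM reference inhibitor.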

Jurkat cells = experiment: Jurkat cell cytotoxicity counterscreen; format: cell-based
Outline: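 Jurkat E6.1 suspension cells grown in RPMI-1640 with 10% dialyzed FBS, NEAA, pyruvate, HEPES, glutamine and antibiotic-antimycotic at 37 °C, 5% CO₂. CellTiter-Glo added, 10 min RT, then luminescence read. Tested in triplicate. Data normalized per plate: 8 µM doxorubicin as high control, DMSO as low control.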

T. brucei MetRS [6] = biological target: T1, T. brucei MetRS; experiment: Aminoacylation assay, incorporation of [3H]L-methionine into tRNA; format: biochemical
[7] = luminescence ATP depletion assay, 1536-well
[8] = fluorescence polarization assay

`COc1cccc(NC(=O)CSc2nnc3c(n2)[nH]c2ccc(C)cc23)c1` [CID 24793614] gave an IC50 (T. brucei MetRS [1]; [7]) of 44 nM.
In the case of `CN(Cc1cc(Cl)cc(Cl)c1)[C@H]1C[C@H]2c3[nH]c4ccccc4c3CCN2C(=O)[C@H]1CO` [CID 46902334], the “% inhibition” value ([2]; at 1, human mitochondrial MetRS) is reported as 14.3% and the “% inhibition” value ([2]; at 10, human mitochondrial MetRS) is reported as 80.3%.
In the case of `Oc1cc(NCCCNCc2cc(Cl)cc(Cl)c2)nc2ccccc12` [CID 18353708, 2-((3-((3,5-dichlorobenzyl)amino)propyl)amino)quinolin-4(1H)-one, reference compound], the bioavailability [3] is given as “poor bioavailability”, the IC50 (T. brucei MetRS [1]) is given as 24.2 ± 2.74 nM and the Hill slope (T. brucei MetRS [1]; luminescence ATP depletion assay, N=11) is given as 4.41 ± 0.56. For the same compound, the “inhibition of T. brucei MetRS” value (T. brucei MetRS [4]) was “sub-micromolar inhibition”, the IC50 (T. brucei MetRS [5]) was 30.3 ± 4.81 nM and the Hill slope (T. brucei MetRS [5]; fluorescence polarization assay, N=3) was 4.34 ± 0.17.
In the case of `O=C(CCCSc1ccc(Cl)cc1)Nc1ccccc1O` [CID 16312830], the “activity in the Jurkat cytotoxicity assay” value (Jurkat cells; dose response, highest dilution 83.3 M) is reported as “activity”.
With `O=C(Cn1cc(C(=O)C(=O)N2CCOCC2)c2ccccc21)Nc1cccc(C(F)(F)F)c1` [CID 2973195] the IC50 (Jurkat cells; Jurkat cytotoxicity assay) was > 83000 nM, the pIC50 (Jurkat cells; Jurkat cytotoxicity assay) was < 4.08 and the IC50 (T. brucei MetRS [1]; [7]) was 171 nM. It also gave a pIC50 (T. brucei MetRS [1]; [7]) of 6.77, an IC50 (T. brucei MetRS [5]; [8]) of 292 nM and a pIC50 (T. brucei MetRS [5]; [8]) of 6.53.
For `Cn1nc(C(F)(F)F)c(-c2cccc(C(F)(F)F)c2)c1NC(=O)Nc1ccc(F)cc1` [CID 2810697], the “activity in fluorescence polarization assay” value (T. brucei MetRS [5]; dose response curve) was “inactivity”.
With `O=C(CN1CCSC1=NCc1ccccc1)c1ccc(Cl)c(Cl)c1` [CID 4656759] the “% inhibition” value (T. brucei MetRS [6]) was 28%.
